Some results are limits rather than exact numbers.

This experiment concerns the target T1, Sphingomyelin phosphodiesterase 2 (Rattus norvegicus, UniProt Q9ET64).
T1 sequence (Q9ET64 whole entry): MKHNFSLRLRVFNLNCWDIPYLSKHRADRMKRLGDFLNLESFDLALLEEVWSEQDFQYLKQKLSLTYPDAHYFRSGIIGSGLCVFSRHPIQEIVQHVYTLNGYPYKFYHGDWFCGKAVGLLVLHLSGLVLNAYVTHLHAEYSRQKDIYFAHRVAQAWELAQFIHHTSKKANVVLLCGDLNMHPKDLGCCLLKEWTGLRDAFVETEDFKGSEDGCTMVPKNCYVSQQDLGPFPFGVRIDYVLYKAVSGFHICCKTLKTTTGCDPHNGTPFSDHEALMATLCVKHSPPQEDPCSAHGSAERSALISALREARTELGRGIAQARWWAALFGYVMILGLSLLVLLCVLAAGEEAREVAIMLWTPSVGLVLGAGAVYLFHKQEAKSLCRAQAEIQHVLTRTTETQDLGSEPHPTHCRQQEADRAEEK
Briefly: Inhibitory concentration against the membrane neutral magnesium-dependent Sphingomyelinase (N-SMase) using rat brain microsomes as the enzyme source. The procedure, abridged: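 Rat brain microsomes served as the enzyme source and were incubated 25 min at 37 °C with 0.3mM ¹⁴C-labelled sphingomyelin in 100 mM Tris–HCl (pH 7.5), 20 mM MgCl₂ and 0.25% Triton X-100, across a range of inhibitor concentrations. Released radioactive phosphorylcholine was separated by chloroform/methanol (2/1) extraction and counted by scintillation in the aqueous phase. IC₅₀ was derived from these counts.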

Regarding `CCCCCCCCCCCCC/C=C/[C@@H](O)[C@H](COC(=O)NCc1ccncc1)NC(=O)CCCCCCCCCCCCCCCCC`, the IC50 (in general, the concentration that gives 50% inhibition) was greater than 100 µM.

In the case of `CCCCCCCCCCCCC/C=C/[C@@H](O)[C@H](COC(=O)NCc1ccccn1)NC(=O)C(C)(C)C`, the IC50 is 5 µM. Then `CCCCCCCCCCCCC/C=C/[C@@H](O)[C@H](COC(=O)NCc1ccc(N(C)C)cc1)NC(=O)C(C)(C)C`, with 8.2 µM; and `CCCCCCCCCCCCC/C=C/[C@@H](O)[C@H](COC(=O)NCCc1ccccn1)NC(=O)C(C)(C)C`, with 8.4 µM; and `CCCCCCCCCCCCC/C=C/[C@@H](O)[C@H](COC(=O)NCCC(C)(C)C)NC(=O)C(C)(C)C`, with 77 µM.

On to `CCCCCCCCCCCCC/C=C/[C@@H](O)[C@H](COC(=O)NCc1ccncc1)NC(C)=O`, for which the half-inhibitory concentration (IC50) is greater than 100 µM. In the case of `CCCCCCCCCCCCC/C=C/[C@@H](O)[C@H](COC(=O)NCC[N+](C)(C)C)NC(=O)C(C)(C)C`, the IC50 worked out at 8.7 µM. `CCCCCCCCCCCCC/C=C/[C@@H](O)[C@H](COC(=O)CCCN(C)C)NC(=O)C(C)(C)C`: half-maximal inhibition (IC50) was put at 31 µM. Then `CCCCCCCCCCCCC/C=C/[C@@H](O)[C@H](COC(=O)NCc1cccnc1)NC(=O)C(C)(C)C`, with 2.1 µM; and `CCCCCCCCCCCCC/C=C/C(O)C(N)COC(=O)NCc1ccncc1` (single isomer, unassigned), with greater than 100 µM; and `CCCCCCCCCCCCC/C=C/[C@@H](O)[C@H](COC(=O)NCc1ccncc1)NC(=O)C(C)C`, with 1.8 µM. Molecule `CCCCCCCCCCCCC/C=C/[C@@H](O)[C@H](COC(=O)Nc1ccccn1)NC(=O)C(C)(C)C` registered an IC50 of 7.9 µM. With `CCCCCCCCCCCCC/C=C/[C@@H](O)[C@H](COC(=O)NCc1ccncc1)NC(=O)OC(C)(C)C` the figure was greater than 100 µM. Consider `CCCCCCCCCCCCC/C=C/[C@@H](O)[C@H](COC(=O)NCCN(C(C)C)C(C)C)NC(=O)C(C)(C)C`, for which half-maximal inhibition (IC50) required 18 µM. `CCCCCCCCCCCCC/C=C/[C@@H](O)[C@H](COC(=O)NCCCN(C)C)NC(=O)C(C)(C)C` returned an IC50 of 4.9 µM.

In the case of `CCCCCCCCCCCCC/C=C/[C@@H](O)[C@H](COC(=O)NCCN(C)C)NC(=O)C(C)(C)C`, the IC50 is 4.1 µM.

Values taken from ChEMBL document CHEMBL1136531, “Sphingomyelin analogues as inhibitors of sphingomyelinase” (Bioorg Med Chem Lett, 2003).
